Results as given in ChEMBL document CHEMBL1154801, “Novel phosphoramidates with porphine and nitrogenous drug: one-pot synthesis and orientation to cancer cells” (Eur J Med Chem, 2010).

Legend:
Bel-7402 = test: Cytotoxicity against human Bel7402 cells after 48 hrs in the dark by MTT assay; assay type: functional, cell-based; conditions: Bel-7402, 48 h
Outline: (§1)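 Cells seeded at 5000 per well and left to attach overnight. Compounds were taken from 50 mM DMSO stocks and diluted to final concentrations of 2.5–100 μM. Cells were exposed for 48 h in the dark, then given MTT (5 mg/mL in PBS) for 3 h. Formazan was dissolved in DMSO and absorbance read at 570 nm. The 50% cell-death concentration (IC50) was determined.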

[1] = Cytotoxicity against human L02 cells after 48 hrs in the dark by MTT assay; assay type: cell-based; conditions: l02, 48 h; outline: as §1

Structure (SMILES) | IC50 (Bel-7402) | Activity [1]
O=P(NCCCl)(NCCCl)Oc1ccc(-c2c3nc(c(-c4ccc(Cl)cc4)c4ccc([nH]4)c(-c4ccc(Cl)cc4)c4nc(c(-c5ccc(Cl)cc5)c5ccc2[nH]5)C=C4)C=C3)cc1 | 20.3 µM | Non-toxic
COc1ccc(-c2c3nc(c(-c4ccc(OC)cc4)c4ccc([nH]4)c(-c4ccc(OP(=O)(NCCCl)NCCCl)cc4)c4nc(c(-c5ccc(OC)cc5)c5ccc2[nH]5)C=C4)C=C3)cc1 | 17.3 µM | Non-toxic
Cc1ccc(-c2c3nc(c(-c4ccc(C)cc4)c4ccc([nH]4)c(-c4ccc(OP(=O)(NCCCl)NCCCl)cc4)c4nc(c(-c5ccc(C)cc5)c5ccc2[nH]5)C=C4)C=C3)cc1 | 11.4 µM | Non-toxic
O=P(NCCCl)(NCCCl)Oc1ccc(-c2c3nc(c(-c4ccc(Br)cc4)c4ccc([nH]4)c(-c4ccc(Br)cc4)c4nc(c(-c5ccc(Br)cc5)c5ccc2[nH]5)C=C4)C=C3)cc1 | 8.41 µM | Non-toxic
O=P(NCCCl)(NCCCl)Oc1ccc(-c2c3nc(c(-c4ccccc4)c4ccc([nH]4)c(-c4ccccc4)c4nc(c(-c5ccccc5)c5ccc2[nH]5)C=C4)C=C3)cc1 | 14.4 µM | Non-toxic
O=Cc1ccc(OP(=O)(NCCCl)NCCCl)cc1 | > 150 µM | Toxic
CC1=C(CCC(=O)O)c2cc3[nH]c(cc4nc(cc5[nH]c(cc1n2)c(C)c5C(C)O)C(C)=C4C(C)O)c(C)c3CCC(=O)O (stereo not drawn) | 8.93 µM | –
